This note sets out measurements from ChEMBL document CHEMBL4257484, “Membrane-active antimicrobial poly(amino-modified alkyl) β-cyclodextrins synthesized via click reactions” (Medchemcomm, 2018).

Each structure is given as a SMILES string. ≈ marks a conversion by molar mass, not a printed value.

Data set [1] concerns Staphylococcus aureus. Kind of data set: Antibacterial activity against Staphylococcus aureus FDA 209P assessed as decrease in cell viability after 30 mins by colony counting method. The format is functional. As to conditions: 0.5 h. Summed up:
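S. aureus washed twice and suspended at 2 × 10^9 cells per cm3 in 100 mM choline chloride/50 mM Mops-Tris, pH 7.2. Exposed to CD at 37 °C for 30 min. An aliquot was diluted in physiological saline, plated on polypeptone/yeast extract/NaCl agar and incubated overnight at 37 °C. Viability was taken from colony counts; LC50 is the concentration giving 50% viability.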

In data set [2] the test system is Staphylococcus aureus. Kind of data set: Antibacterial activity against methicillin-resistant Staphylococcus aureus MS29202 after 18 to 20 hrs by agar dilution method. The format is functional. The gist of the method:
(§1)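 Agar dilution per CLSI. Overnight broth cultures were diluted 100-fold, and one loopful (about 10^5 to 10^4 CFU) was spotted onto agar plates containing the CD. Growth was scored after 18–20 h at 37 °C. MIC values are in µM.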

Data set [3] in a line: Hemolytic activity in rabbit RBC at 2 uM after 20 mins relative to control. The format is ADME, cell-based, Oryctolagus cuniculus, Erythrocyte. As to conditions: rabbit red blood cells (erythrocytes), read-out: Activity. Summed up: (§2)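 Rabbit erythrocytes suspended in 150 mM NaCl/10 mM Hepes-NaOH, pH 7.4, at 0.5% hematocrit (final) and incubated with compound at 37 °C. The table footnote gives 20 min; the methods section gives 30 min. Hemolysis was read as absorbance at 540 nm, with 50 µM lysolecithin defining 100% hemolysis.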

The subject of another data set is Salmonella typhimurium. Kind of data set: Antibacterial activity against drug-sensitive Salmonella typhimurium LT2 after 20 hrs by liquid microdilution method. The settings on record: Salmonella enterica, LT2, 20 h. The format is functional, Salmonella enterica subsp. enterica serovar Typhimurium. The gist of the method:
(§3)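 Two-fold serial dilutions of compound in Mueller–Hinton broth, inoculated with 1 × 10^4 cells and cultured at 37 °C for 20 h in microtiter wells.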
A general note: In broth dilution the organism is exposed to a series of concentrations in liquid medium.

For data set [4], the system named is Enterococcus faecalis. Kind of data set: Antibacterial activity against drug-resistant Enterococcus faecalis MS29030 after 18 to 20 hrs by agar dilution method. The data set is classed as functional. Summed up: as §1
A general note: In agar dilution, organisms are placed on agar that contains the substance at set levels.

The next data set relates to Bacillus subtilis. As to the kind of experiment: Antibacterial activity against drug-sensitive Bacillus subtilis 168 after 20 hrs by liquid microdilution method. The data set is classed as functional. As to conditions: subsp. subtilis str. 168, 20 h. The gist of the method: as §3
The nature of data set [5]: Hemolytic activity in rabbit RBC at 20 uM after 20 mins relative to control. The data set is classed as ADME, cell-based, Oryctolagus cuniculus, Erythrocyte. As to conditions: rabbit red blood cells (erythrocytes), read-out: Activity. Summed up:
as §2

In another data set the test system is Streptococcus agalactiae. Kind of data set: Antibacterial activity against drug-resistant Streptococcus agalactiae B1 after 18 to 20 hrs by agar dilution method. The format is functional. Summed up:
as §1

Data set [6] is described as follows: Hemolytic activity in rabbit RBC at 10 uM after 20 mins relative to control. The format is ADME, cell-based, Oryctolagus cuniculus, Erythrocyte. The settings on record: rabbit red blood cells (erythrocytes), read-out: Activity. The gist of the method: as §2
The next data set deals with Erythrocyte. Kind of data set: Hemolytic activity in rabbit RBC at 50 uM after 20 mins relative to control. The format is ADME, cell-based, Oryctolagus cuniculus. As to conditions: erythrocyte, 20 min, 50 µM. The gist of the method: as §2
For data set [7], the system named is Enterococcus faecalis. As to the kind of experiment: Antibacterial activity against vancomycin-resistant Enterococcus faecalis MS29016 after 18 to 20 hrs by agar dilution method. The format is functional. Summed up:
as §1

Data set [8] is described as follows: Hemolytic activity in rabbit RBC at 1 uM after 20 mins relative to control. The data set is classed as ADME, cell-based, Oryctolagus cuniculus, Erythrocyte. The settings on record: rabbit red blood cells (erythrocytes), read-out: Activity. The gist of the method:
as §2

The nature of data set [9]: Hemolytic activity in rabbit RBC at 5 uM after 20 mins relative to control. The format is ADME, cell-based, Oryctolagus cuniculus, Erythrocyte. The settings on record: rabbit red blood cells (erythrocytes), read-out: Activity. Summed up: as §2
Data set [10] deals with Staphylococcus aureus. As to the kind of experiment: Induction of membrane disruption in methicillin-sensitive Staphylococcus aureus FDA 209P assessed as increase in K+ efflux after 30 mins. The settings on record: 0.5 h, read-out: ED50 (the source's name). The format is functional. The gist of the method: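 S. aureus washed twice and suspended at 2 × 10^9 cells per cm3 in 100 mM choline chloride/50 mM Mops-Tris, pH 7.2, then exposed to compound at 37 °C for 30 min. Released K+ was measured in the centrifuged supernatant with a K+-selective electrode. Melittin (10 µM) defined 100% efflux, and ED50 is the concentration giving 50% efflux.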

Another data set deals with Pseudomonas aeruginosa. As to the kind of experiment: Antibacterial activity against drug-sensitive Pseudomonas aeruginosa PAO1 after 20 hrs by liquid microdilution method. The data set is classed as functional. The settings on record: PAO1, 20 h. The gist of the method: as §3
In data set [11] the test system is Staphylococcus aureus. Kind of data set: Antibacterial activity against methicillin-sensitive Staphylococcus aureus FDA 209P after 20 hrs by liquid microdilution method. The data set is classed as functional. Summed up:
as §3

Data set [12] is described as follows: Lipophilicity, log P of the compound. The data set is classed as physicochemical. As to conditions: octanol/water.
In a further data set the test system is Escherichia coli. As to the kind of experiment: Antibacterial activity against drug-sensitive Escherichia coli K-12 W3110 after 20 hrs by liquid microdilution method. The data set is classed as functional. As to conditions: K-12 substr. W3110, 20 h. Summed up: as §3
For the next data set, the system named is Enterococcus faecium. Kind of data set: Antibacterial activity against drug-resistant Enterococcus faecium MS29120 after 18 to 20 hrs by agar dilution method. The data set is classed as functional. Summed up:
as §1

The test system of data set [13] is Staphylococcus aureus. As to the kind of experiment: Induction of membrane disruption in methicillin-sensitive Staphylococcus aureus FDA 209P assessed as increase in K+ efflux at 10 uM after 30 mins relative to control. The data set is classed as functional. Summed up: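 S. aureus suspension (2 × 10^9 cells per cm3, 100 mM choline chloride/50 mM Mops-Tris, pH 7.2) treated with CD at 37 °C for 30 min, then centrifuged. K+ released into the supernatant was read with a K+-selective electrode. Efflux is expressed relative to 10 µM melittin, which sets 100%.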

A word on the LC50: it is the concentration that kills 50% of the test population. As a reminder, the MIC is the lowest concentration found to suppress growth. A low value points to greater potency. As usually defined, the logP is the decadic logarithm of the partition coefficient of the neutral form, usually between octanol and water. Read a high logP as higher lipophilicity. For `CCCCCCCNCc1cn(C[C@H]2O[C@@H]3O[C@H]4[C@H](O)[C@@H](O)[C@@H](O[C@H]5[C@H](O)[C@@H](O)[C@@H](O[C@H]6[C@H](O)[C@@H](O)[C@@H](O[C@H]7[C@H](O)[C@@H](O)[C@@H](O[C@H]8[C@H](O)[C@@H](O)[C@@H](O[C@H]9[C@H](O)[C@@H](O)[C@@H](O[C@H]2[C@H](O)[C@H]3O)O[C@@H]9Cn2cc(CNCCCCCCC)nn2)O[C@@H]8Cn2cc(CNCCCCCCC)nn2)O[C@@H]7Cn2cc(CNCCCCCCC)nn2)O[C@@H]6Cn2cc(CNCCCCCCC)nn2)O[C@@H]5Cn2cc(CNCCCCCCC)nn2)O[C@@H]4Cn2cc(CNCCCCCCC)nn2)nn1`, in the data set with Staphylococcus aureus [1], the LC50 was 15 µM. Also, the MIC against Staphylococcus aureus [2] is > 40 µM; in the data set with Salmonella typhimurium, 20 µM (≈ 47.7 µg/mL); in the data set on Enterococcus faecalis [4] it was > 40 µM; against Bacillus subtilis, 5 µM (≈ 11.9 µg/mL); against Streptococcus agalactiae, > 40 µM; in the data set on Enterococcus faecalis [7], > 40 µM. Moreover, the MIC against Pseudomonas aeruginosa was 40 µM (≈ 95.3 µg/mL); against Staphylococcus aureus [11], 5 to 40 µM (≈ 11.9 to 95.3 µg/mL); in the data set with Escherichia coli, 20 µM (≈ 47.7 µg/mL); in the data set on Enterococcus faecium it was > 40 µM. The hemolysis at 20 min, 2 µM in data set [3] stood at 39%. For the same compound, in [5], the hemolysis at 20 min, 20 µM was 116%. For the same compound, the hemolysis at 20 min, 10 µM in data set [6] came to 110%. In the data set on Erythrocyte, this compound came in with an Activity of 137%. The hemolysis at 20 min, 1 µM in [8] came out at 9%. Moreover, in [9], the hemolysis at 20 min, 5 µM was found to be 85%. Also, in the data set on Staphylococcus aureus [10], the EC50 amounted to 30 µM. Further, the logP in [12] came to 0.36.
In the case of `CC[C@H](C)[C@H](NC(=O)CN)C(=O)NCC(=O)N[C@@H](C)C(=O)N[C@H](C(=O)N[C@@H](CC(C)C)C(=O)N[C@@H](CCCCN)C(=O)N[C@H](C(=O)N[C@@H](CC(C)C)C(=O)N[C@H](C(=O)N[C@H](C(=O)NCC(=O)N[C@@H](CC(C)C)C(=O)N1CCC[C@H]1C(=O)N[C@@H](C)C(=O)N[C@@H](CC(C)C)C(=O)N[C@H](C(=O)N[C@@H](CO)C(=O)N[C@@H](Cc1c[nH]c2ccccc12)C(=O)N[C@H](C(=O)N[C@@H](CCCCN)C(=O)N[C@@H](CCCNC(=N)N)C(=O)N[C@@H](CCCCN)C(=O)N[C@@H](CCCNC(=N)N)C(=O)N[C@@H](CCC(N)=O)C(=O)N[C@@H](CCC(N)=O)C(N)=O)[C@@H](C)CC)[C@@H](C)CC)[C@@H](C)O)[C@@H](C)O)C(C)C)C(C)C` [MELITTIN], the LC50 in the data set with Staphylococcus aureus [1] is 0.2 to 0.5 µM. The Activity in the data set on Staphylococcus aureus [13] worked out at 100%. Further, the EC50 in the data set on Staphylococcus aureus [10] fell in the range of 0.2 to 0.5 µM.
